Data: ChEMBL document CHEMBL3244174, “Synthesis and biological activity of some new furan quaternary salts” (J Med Chem, 1977)

What was measured:
[1] = test system: Candida albicans; assay: Antifungal activity against Candida albicans SKF 2270 assessed as growth inhibition by agar dilution method; format: functional
[2] = test system: Mycobacterium tuberculosis; assay: Antibacterial activity against Mycobacterium tuberculosis H37Rv assessed as growth inhibition by serial dilution method; format: functional
Method in brief: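 M. tuberculosis H37Rv maintained on Lowenstein–Jensen medium; tested in Youman's medium by serial dilution.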

[3] = test system: Salmonella typhi; assay: Antibacterial activity against Salmonella typhi 115 assessed as growth inhibition after 24 hrs by dilution tube method; format: functional, Salmonella enterica subsp. enterica serovar Typhi; settings: Salmonella enterica, 115, 24 h
Method in brief: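 Dilution tube method in Tryptone Soya Broth; MIC (μg/ml) taken as highest dilution preventing visible growth; duplicates at every concentration; nitrofurantoin reference run under same conditions.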

[4] = test system: Trichophyton mentagrophytes; assay: Antifungal activity against Trichophyton mentagrophytes A-280 USPHS assessed as growth inhibition by agar dilution method; format: functional
[5] = test system: Staphylococcus aureus; assay: Antibacterial activity against Staphylococcus aureus ATCC 6538 assessed as growth inhibition after 24 hrs by dilution tube method; format: functional; settings: ATCC 6538, 24 h
Method in brief: (§1)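 Broth tube dilution in Tryptone Soya Broth, duplicate tubes at each concentration. MIC (μg/ml) was the highest dilution preventing visible growth. Nitrofurantoin run under the same conditions.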

[6] = test system: Microsporum canis; assay: Antifungal activity against Microsporum canis VM-200 USPHS assessed as growth inhibition by agar dilution method; format: functional
[7] = test system: Enterococcus faecalis; assay: Antibacterial activity against Streptococcus faecalis ATCC 10541 assessed as growth inhibition after 24 hrs by dilution tube method; format: functional; settings: ATCC 10541, 24 h; method in brief: as §1
[8] = test system: Pseudomonas aeruginosa; assay: Antibacterial activity against Pseudomonas aeruginosa ATCC 10145 assessed as growth inhibition after 24 hrs by dilution tube method; format: functional; settings: ATCC 10145, 24 h; method in brief: as §1
[9] = test system: Trichophyton rubrum; assay: Antifungal activity against Trichophyton rubrum 252 CSTM assessed as growth inhibition by agar dilution method; format: functional
[10] = test system: Escherichia coli; assay: Antibacterial activity against Escherichia coli 114 assessed as growth inhibition after 24 hrs by dilution tube method; format: functional; settings: Escherichia coli, 114, 24 h; method in brief: as §1
[11] = test system: Nannizzia gypsea; assay: Antifungal activity against Microsporum gypseum 153 CSTM assessed as growth inhibition by agar dilution method; format: functional
[12] = test system: Agrobacterium tumefaciens; assay: Antibacterial activity against Agrobacterium tumefaciens NRRL B-36 assessed as growth inhibition after 24 hrs by dilution tube method; format: functional; settings: NRRL B-36, 24 h; method in brief: as §1
[13] = test system: Histoplasma capsulatum; assay: Antifungal activity against Histoplasma capsulatum RNSH Hi-70 1/2 assessed as growth inhibition by agar dilution method; format: functional
[14] = test system: Klebsiella pneumoniae; assay: Antibacterial activity against Klebsiella pneumoniae ATCC 10031 assessed as growth inhibition after 24 hrs by dilution tube method; format: functional; settings: ATCC 10031, 24 h; method in brief: as §1
[15] = test system: Cryptococcus neoformans; assay: Antifungal activity against Cryptococcus neoformans 103 assessed as growth inhibition by agar dilution method; format: functional

| Structure (SMILES) | MIC [1] [µg/mL] | MIC [2] [µg/mL] | MIC [3] [µg/mL] | MIC [4] [µg/mL] | MIC [5] [µg/mL] | MIC [6] [µg/mL] | MIC [7] [µg/mL] | MIC [8] [µg/mL] | MIC [9] [µg/mL] | MIC [10] [µg/mL] | MIC [11] [µg/mL] | MIC [12] [µg/mL] | MIC [13] [µg/mL] | MIC [14] [µg/mL] | MIC [15] [µg/mL] |
| --- | --- | --- | --- | --- | --- | --- | --- | --- | --- | --- | --- | --- | --- | --- | --- |
| Cc1ccc(C[N+](C)(C)CCCCCCOc2c(Br)cc(Br)cc2Br)o1.[Br-] | > 200 | 10 | 75 | > 200 | 5 | > 200 | 7.5 | 2.5 | > 200 | > 200 | > 200 | 25 | 75 | 5 | 10 |
| Cc1cc(OCCCCCCCC[N+](C)(C)Cc2ccc(Br)o2)c(C(C)C)cc1Cl.Cc1ccc(S(=O)(=O)[O-])cc1 | > 200 | 25 | > 200 | 200 | 100 | 100 | 100 | 25 | 200 | > 200 | 200 | 100 | > 200 | 100 | 50 |
| Cc1ccc(C[N+](C)(C)CCCCOc2cc(C)c(Cl)cc2C(C)C)o1.[Br-] | 50 | 10 | 100 | 50 | 25 | 25 | 25 | 5 | > 200 | > 200 | > 200 | 50 | 100 | 5 | 25 |
| C[N+](C)(CCCCCCOc1c(Br)cc(Br)cc1Br)Cc1ccco1.[Br-] | 50 | 25 | > 200 | 100 | 25 | 100 | 25 | 5 | 100 | > 200 | 100 | 50 | 50 | 7.5 | 25 |
| Cc1cc(OCCCCCC[N+](C)(C)Cc2ccc(Br)o2)c(C(C)C)cc1Cl.Cc1ccc(S(=O)(=O)[O-])cc1 | > 200 | 10 | > 200 | 200 | 50 | 100 | 50 | 10 | 200 | > 200 | 200 | 100 | > 200 | 25 | 100 |
| Cc1cc(OCCCCCCCCCCCC[N+](C)(C)Cc2ccc([N+](=O)[O-])o2)c(C(C)C)cc1Cl.Cc1ccc(S(=O)(=O)[O-])cc1 | > 200 | 100 | > 200 | > 200 | 200 | > 200 | 200 | 50 | > 200 | > 200 | > 200 | > 200 | > 200 | 200 | 100 |
| C[N+](C)(CCCOc1c(Br)cc(Br)cc1Br)Cc1ccc(Br)o1.[Br-] | > 200 | 10 | 100 | > 200 | 10 | > 200 | 25 | 4 | > 200 | > 200 | > 200 | 50 | > 200 | 7.5 | 50 |
| C[N+](C)(CCCCCCCOc1c(Br)cc(Br)cc1Br)Cc1ccc([N+](=O)[O-])o1.[Br-] | > 200 | 10 | > 200 | > 200 | 7.5 | > 200 | 7.5 | 3 | > 200 | > 200 | > 200 | 25 | > 200 | 5 | 5 |
| C[N+](C)(CCCCCCCCCCOc1c(Br)cc(Br)cc1Br)Cc1ccc(Br)o1.[Br-] | > 200 | 50 | > 200 | > 200 | 10 | > 200 | 4 | 2 | > 200 | > 200 | > 200 | 7.5 | > 200 | 3 | 4 |
| C[N+](C)(CCCCCOc1c(Br)cc(Br)cc1Br)Cc1ccco1.[Br-] | 100 | 25 | > 200 | 100 | 25 | 100 | 50 | 25 | > 200 | > 200 | 100 | 100 | 50 | 25 | 25 |
| Cc1cc(OCC[N+](C)(C)Cc2ccc(Br)o2)c(C(C)C)cc1Cl.[Br-] | > 200 | 10 | 100 | 100 | 9 | 100 | 25 | 5 | > 200 | > 200 | > 200 | 25 | 50 | 25 | 50 |
| C[N+](C)(CCCCCCCOc1c(Br)cc(Br)cc1Br)Cc1ccc(Br)o1.[Br-] | > 200 | 25 | > 200 | > 200 | 3 | > 200 | 4 | 2 | > 200 | > 200 | > 200 | 7.5 | > 200 | 2 | 5 |
| Cc1cc(OCCCC[N+](C)(C)Cc2ccco2)c(C(C)C)cc1Cl.[Br-] | 100 | 10 | > 200 | > 200 | 25 | > 200 | 25 | 7.5 | > 200 | > 200 | > 200 | 25 | > 200 | 10 | 25 |
| Cc1cc(OCCCCCCCCCCCC[N+](C)(C)Cc2ccc(Br)o2)c(C(C)C)cc1Cl.Cc1ccc(S(=O)(=O)[O-])cc1 | > 200 | 200 | > 200 | > 200 | 200 | > 200 | > 200 | 50 | > 200 | > 200 | > 200 | > 200 | > 200 | 200 | > 200 |
| Cc1cc(OCC[N+](C)(C)Cc2ccc([N+](=O)[O-])o2)c(C(C)C)cc1Cl.Cc1ccc(S(=O)(=O)[O-])cc1 | > 200 | 50 | > 200 | > 200 | 100 | > 200 | 200 | 25 | > 200 | > 200 | > 200 | 100 | > 200 | 25 | 100 |
| Cc1ccc(C[N+](C)(C)CCOc2c(Br)cc(Br)cc2Br)o1.[Br-] | > 200 | 25 | > 200 | > 200 | 50 | > 200 | 50 | 25 | > 200 | > 200 | > 200 | 100 | > 200 | 50 | 50 |
| Cc1ccc(C[N+](C)(C)CCCCCOc2c(Br)cc(Br)cc2Br)o1.[Br-] | > 200 | 5 | 100 | > 200 | 7.5 | > 200 | 25 | 5 | > 200 | > 200 | > 200 | 25 | 100 | 5 | 25 |
| Cc1cc(OCCC[N+](C)(C)Cc2ccc(Br)o2)c(C(C)C)cc1Cl.[Br-] | > 200 | 10 | 100 | > 200 | 10 | 100 | 10 | 4 | 100 | > 200 | > 200 | 25 | 100 | 7.5 | 50 |
| C[N+](C)(CCOc1ccc(Cl)cc1Cl)Cc1ccc(Br)o1.[Br-] | > 200 | > 200 | > 200 | > 200 | 100 | > 200 | > 200 | 50 | > 200 | > 200 | > 200 | > 200 | > 200 | 100 | > 200 |
